Source: ChEMBL document CHEMBL4257590, “Semisynthesis of Platensimycin Derivatives with Antibiotic Activities in Mice via Suzuki-Miyaura Cross-Coupling Reactions” (J Med Chem, 2018)
Values after ≈ are worked out from the molar mass of the structure shown.

Legend:
Format in all cases: functional
[1] = tested on: Staphylococcus aureus; assay: Antibacterial activity against Staphylococcus aureus ATCC 29213 after 16 hrs by agar dilution method; settings: ATCC 29213, 16 h
Summary of the method: (§1)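 Agar dilution in LB agar with compound (from methanol solutions) at final 0.5–64 μg/ml per plate. Strains grown 16 h at 37 °C, 250 rpm in LB broth, adjusted to OD600 0.25±0.05, diluted 10^4-fold; 2 μl spotted per plate, incubated 16 h at 37 °C. MIC = lowest concentration with no visible colonies; at least two independent experiments. Linezolid and PTM as controls.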

[2] = tested on: Staphylococcus aureus; assay: Antibacterial activity against methicillin-sensitive Staphylococcus aureus isolate 1 after 16 hrs by agar dilution method; settings: isolate 1, 16 h; summary of the method: as §1
[3] = tested on: Staphylococcus aureus; assay: Antibacterial activity against methicillin-sensitive Staphylococcus aureus isolate 2 after 16 hrs by agar dilution method; settings: isolate 2, 16 h; summary of the method: as §1
[4] = tested on: Staphylococcus aureus; assay: Antibacterial activity against methicillin-resistant Staphylococcus aureus isolate 3 after 16 hrs by agar dilution method; settings: isolate 3, 16 h; summary of the method: as §1
[5] = tested on: Staphylococcus aureus; assay: Antibacterial activity against methicillin-resistant Staphylococcus aureus isolate 4 after 16 hrs by agar dilution method; settings: isolate 4, 16 h; summary of the method: as §1
[6] = tested on: Staphylococcus aureus; assay: Antibacterial activity against methicillin-resistant Staphylococcus aureus isolate 5 after 16 hrs by agar dilution method; settings: isolate 5, 16 h; summary of the method: as §1
[7] = tested on: Staphylococcus aureus; assay: Antibacterial activity against methicillin-resistant Staphylococcus aureus isolate 6 after 16 hrs by agar dilution method; settings: isolate 6, 16 h; summary of the method: as §1

| SMILES | MIC [1] [µg/mL] | MIC [2] [µg/mL] | MIC [3] [µg/mL] | MIC [4] [µg/mL] | MIC [5] [µg/mL] | MIC [6] [µg/mL] | MIC [7] [µg/mL] |
| --- | --- | --- | --- | --- | --- | --- | --- |
| C[C@]12C[C@@]34C=C(c5ccccc5)C(=O)[C@@](C)(CCC(=O)Nc5c(O)ccc(C(=O)O)c5O)[C@@H]3[C@H](C[C@H]1C4)O2 | 16 (≈ 30.9 µM) | 16 (≈ 30.9 µM) | 16 (≈ 30.9 µM) | 16 (≈ 30.9 µM) | 16 (≈ 30.9 µM) | 16 (≈ 30.9 µM) | 16 (≈ 30.9 µM) |
| C[C@]12C[C@@]34C=C(c5ccc(-c6ccccc6)cc5)C(=O)[C@@](C)(CCC(=O)Nc5c(O)ccc(C(=O)O)c5O)[C@@H]3[C@H](C[C@H]1C4)O2 | 4 (≈ 6.74 µM) | 8 (≈ 13.5 µM) | 8 (≈ 13.5 µM) | 8 (≈ 13.5 µM) | 8 (≈ 13.5 µM) | 8 (≈ 13.5 µM) | 8 (≈ 13.5 µM) |
| Cc1cccc(C2=C[C@]34C[C@@H]5C[C@H](O[C@@]5(C)C3)[C@H]4[C@](C)(CCC(=O)Nc3c(O)ccc(C(=O)O)c3O)C2=O)c1 | 8 (≈ 15 µM) | 4 (≈ 7.52 µM) | 4 (≈ 7.52 µM) | 8 (≈ 15 µM) | 8 (≈ 15 µM) | 8 (≈ 15 µM) | 8 (≈ 15 µM) |
| C[C@]12C[C@@]34C=C(c5cc(Cl)cc(Cl)c5)C(=O)[C@@](C)(CCC(=O)Nc5c(O)ccc(C(=O)O)c5O)[C@@H]3[C@H](C[C@H]1C4)O2 | 8 (≈ 13.6 µM) | 8 (≈ 13.6 µM) | 8 (≈ 13.6 µM) | 8 (≈ 13.6 µM) | 8 (≈ 13.6 µM) | 8 (≈ 13.6 µM) | 8 (≈ 13.6 µM) |
| C[C@]12C[C@@]34C=C(c5cccc(O)c5)C(=O)[C@@](C)(CCC(=O)Nc5c(O)ccc(C(=O)O)c5O)[C@@H]3[C@H](C[C@H]1C4)O2 | 32 (≈ 60 µM) | 32 (≈ 60 µM) | 32 (≈ 60 µM) | 32 (≈ 60 µM) | 32 (≈ 60 µM) | 32 (≈ 60 µM) | 32 (≈ 60 µM) |
| CCCCCc1ccc(C2=C[C@]34C[C@@H]5C[C@H](O[C@@]5(C)C3)[C@H]4[C@](C)(CCC(=O)Nc3c(O)ccc(C(=O)O)c3O)C2=O)cc1 | 4 (≈ 6.81 µM) | 4 (≈ 6.81 µM) | 4 (≈ 6.81 µM) | 4 (≈ 6.81 µM) | 4 (≈ 6.81 µM) | 4 (≈ 6.81 µM) | 4 (≈ 6.81 µM) |
| Cc1ccccc1C1=C[C@]23C[C@@H]4C[C@H](O[C@@]4(C)C2)[C@H]3[C@](C)(CCC(=O)Nc2c(O)ccc(C(=O)O)c2O)C1=O | 8 (≈ 15 µM) | 8 (≈ 15 µM) | 16 (≈ 30.1 µM) | 16 (≈ 30.1 µM) | 16 (≈ 30.1 µM) | 16 (≈ 30.1 µM) | 16 (≈ 30.1 µM) |
| C[C@]12C[C@@]34C=C(c5ccccc5-c5ccccc5)C(=O)[C@@](C)(CCC(=O)Nc5c(O)ccc(C(=O)O)c5O)[C@@H]3[C@H](C[C@H]1C4)O2 | 4 (≈ 6.74 µM) | 8 (≈ 13.5 µM) | 8 (≈ 13.5 µM) | 8 (≈ 13.5 µM) | 8 (≈ 13.5 µM) | 8 (≈ 13.5 µM) | 8 (≈ 13.5 µM) |
| C[C@]12C[C@@]34C=C(c5ccc(Br)cc5)C(=O)[C@@](C)(CCC(=O)Nc5c(O)ccc(C(=O)O)c5O)[C@@H]3[C@H](C[C@H]1C4)O2 | 2 (≈ 3.35 µM) | 2 (≈ 3.35 µM) | 4 (≈ 6.71 µM) | 4 (≈ 6.71 µM) | 4 (≈ 6.71 µM) | 2 (≈ 3.35 µM) | 2 (≈ 3.35 µM) |
| C[C@]12C[C@@]34C=C(c5cc6ccccc6c6ccccc56)C(=O)[C@@](C)(CCC(=O)Nc5c(O)ccc(C(=O)O)c5O)[C@@H]3[C@H](C[C@H]1C4)O2 | 2 (≈ 3.24 µM) | 2 (≈ 3.24 µM) | 2 (≈ 3.24 µM) | 4 (≈ 6.48 µM) | 2 (≈ 3.24 µM) | 4 (≈ 6.48 µM) | 2 (≈ 3.24 µM) |
